Compound activity deposited in PubChem BioAssay by several laboratories.
Compounds with a hit are over-represented: about 1.7% of the library has one in this group of screens.
IDE inh: cellular human IDE inhibition; HEK cells, FAbetaB cleavage, fluorescence polarization; 320,000 compounds, 0.41% hits; inhibition, % at 5.59 µM; P14735; AID 434962;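 active = percent inhibition above the average of all tested compounds plus 3 SD, set per screening campaign, cut at about 16% in these data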;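 also: IDE supplied by intact live HEK cells; FP after avidin binding of uncleaved biotin substrate so inhibition keeps polarization high; 0% = DMSO wells and 100% = 60 µM reference IDE inhibitor Ii1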
TbMetRS inhib: Trypanosoma brucei MetRS inhibition; inhibition, % at 11.9 µM; purified T. brucei MetRS, ATP depletion, Kinase-Glo luminescence; 360,000 compounds, 0.4% hits;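 active = inhibition above a per-plate cutoff of the control wells' mean inhibition plus 3 SD, cut at about 5.5% in these data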;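 also: 0% = DMSO wells median and 100% = median of wells with control inhibitor compound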
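Material – parasite MetRS enzyme · Medium – HEPES-MgCl2-KCl buffer plus DTT, spermine, BSA, pyrophosphatase · Reagent – ATP, methionine and E. coli bulk tRNA substrates · Times – 15 min enzyme-compound preincubation, 2 h reaction, 10 min detection, 25 °C · Measured by – luminescence of leftover ATP · Evaluation – percent inhibition relative to median high and low control wells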
HNF4A DNA FP: change in binding of human HNF4 alpha to DNA; HNF4a-FITC DNA binding, fluorescence polarization, 1 h; activity change, % at 10 µM; 360,000 compounds, 0.3% hits; in the data active = activity change above about 30%, passing the limit was not always enough
TPT1 inhibitor: C. albicans TPT1 enzyme inhibition; AID 1962; recombinant caTPT1, FP RNA substrate dephosphorylation; 300,000 compounds, 0.81% hits; inhibition, % at 5 µM;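 active = inhibition above the mean of all tested compounds plus 3 SD, set per screening campaign, cut at about 24% in these data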;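 also: plate controls were DMSO alone for no effect and ferristatin control at 100 nM for full effect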
IDE act: boosts human insulin-degrading enzyme activity in HEK cells | P14735 | FAbeta-B cleavage, fluorescence polarization; 0% vehicle, 100% cell-free pure enzyme wells | activation, % at 5.96 µM | 340,000 compounds, 0.073% hits | AID 493087;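 active = activation above the mean of all tested compounds plus 3 SD, set per screening campaign, cut at about 17% in these data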
CSN inh: blocks human CSN-mediated cullin deneddylation. AID 651999. Q92905. 360,000 compounds, 0.38% hits. inhibition, % at 12.5 µM. Purified CSN, SCF-Nedd8-OG deneddylation, fluorescence polarization;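 active = pattern-corrected inhibition above about 35%, with an unprinted fluorescence ratio check between 0.5 and 1.5, limit read from the data, passing the limit was not always enough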;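 also: 0% = enzyme with substrate and 100% = substrate without enzyme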
Target sequence (Q92905 whole entry, looked up, one chain of several): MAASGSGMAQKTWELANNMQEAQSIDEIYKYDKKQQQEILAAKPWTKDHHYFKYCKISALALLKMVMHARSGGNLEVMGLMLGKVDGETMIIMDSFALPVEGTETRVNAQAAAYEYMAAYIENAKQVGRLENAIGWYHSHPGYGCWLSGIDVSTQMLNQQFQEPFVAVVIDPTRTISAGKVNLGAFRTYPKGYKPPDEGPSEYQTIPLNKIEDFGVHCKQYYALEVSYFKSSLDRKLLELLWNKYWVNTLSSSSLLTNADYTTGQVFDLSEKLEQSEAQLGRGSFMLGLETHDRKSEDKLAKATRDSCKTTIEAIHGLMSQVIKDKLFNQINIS
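Test system: purified human Csn5 enzyme expressed in HEK293T cells. Amount: 0.24 nM enzyme. Reagent: SCFSkp2-Nedd8OG substrate at 10 nM final. Schedule: 90 min incubation of compound, enzyme and substrate at room temperature. Detection: fluorescence polarization. Read-out: % inhibition of substrate cleavage by Csn5.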
An asterisk follows results filed as active; · = not tested or not shown.

SMILES	IDE inh	TbMetRS inhib	HNF4A DNA FP	TPT1 inhibitor	IDE act	CSN inh
O=c1oc(/C=C/c2ccccc2)nc2sc3c(c12)CCC3	1	-1	47*	2	3	4
CCOc1ccc2[nH]c(=O)c(CN(CCCN3CCOCC3)C(=O)Nc3ccc(F)cc3)cc2c1	·	0	6	·	-4	-3
CCOC(=O)C1=C(O)/C(=C\c2ccc(CNS(=O)(=O)c3ccc(Br)cc3)o2)N=C1C	-5	0	16	11	-3	52*
O=c1cc(-c2ccco2)oc2c1ccc1ccccc12	4	-2	3	1	-1	39*
S=C1Cc2ccccc2N1	·	0	1	·	-30	39*
COC(=O)Cn1c(=NC(=O)c2sc3ccccc3c2Cl)sc2cc(S(N)(=O)=O)ccc21	20*	-1	-2	7	-3	-1
O=C1Nc2ccc([N+](=O)[O-])cc2OC1CCN1CCN(Cc2ccc3c(c2)OCO3)CC1 (stereo not given)	-3	-1	1	6	5	1
CC(=O)N1CCOc2ccc(S(=O)(=O)N3CCC(C(=O)NCc4ccc(Cl)cc4)CC3)cc21	·	0	7	·	·	-3
CCCCCC(=O)Nc1ccc(-c2csc(N)n2)cc1	-3	0	2	2	-4	-5
CCN(CC)C(=O)CSc1nc(-c2ccccc2)ccc1C#N	12	0	4	2	2	0
CC(C)c1ccc(-n2cccc2/C=C2/C(=N)N3C=CSC3=NC2=O)cc1	3	0	51*	10	2	22
Oc1ccc(Cl)cc1-c1cc(-c2ccco2)[nH]n1	1	0	3	3	3	45*
CN(C)c1ccc(/C=C/c2ccc3c4ccccc4ccc3[n+]2-c2ccccc2)cc1	·	-2	28	·	8	57*
CC(C)(C)C(=O)c1c(N)[nH]c(C(=O)c2ccccc2)c1-c1ccccc1Br	·	-1	5	·	·	4
COc1ccc(CCC(=O)NCC23CC4CC(CC(C4)C2)C3)cc1	-2	0	0	1	1	0
O=C(CCn1c(=O)c2cccn2c2cccnc21)NCc1cccc(Cl)c1	9	0	-2	0	-2	2
COC(=O)[C@H](Cc1c[nH]c2ccccc12)NC(=O)NCc1ccc(OC)c(OC)c1	-2	0	2	3	8	-4
O=C(Cc1n[nH]c(=O)c2ccccc12)OCC(=O)c1ccc(OC(F)F)cc1OC(F)F	-2	0	2	6	-4	-3
Cn1cccc1C(C#N)(CC#N)c1cccc(F)c1C#N (stereo not given)	1	0	2	-1	1	101*
O=C(c1ccc(-n2cncn2)c([N+](=O)[O-])c1)N1CCN(S(=O)(=O)c2ccccc2F)CC1	1	0	-1	3	3	-6
N#Cc1cc2cc3c(cc2nc1Cl)OCCO3	·	-1	18	·	·	61*
COc1nc(C)nc(C)c1Oc1ccc(Cl)cc1Cl	5	3	1	1	·	1
CC(CCCC(C)(C)O)CC1C2=C(CCCC2=O)OC2=C1C(=O)CCC2 (stereo not given)	2	0	-2	-1	2	-3
COCCN1C(=O)Cc2c1nc(N)c1c(N)nc(N3CCN(c4ccc(F)cc4)CC3)c(C#N)c21	-1	0	9	28*	4	13
Cc1ccccc1-c1cc(C(=O)NCc2cccc(Br)c2)nn1CC1CC(c2cccc([N+](=O)[O-])c2)=NO1 (stereo not given)	2	0	0	·	0	-5
SMILES	IDE inh	TbMetRS inhib	HNF4A DNA FP	TPT1 inhibitor	IDE act	CSN inh
O=C(Cn1sc2ccccc2c1=O)NC12CC3CC(CC(C3)C1)C2	58*	0	-1	0	-37	5
C#CCOCCOCCOCCNc1nc(N2CCN(C(=O)CCCCCCCCCCNC(=O)[C@H](CO)n3cc(CCCSC)nn3)CC2)nc(N2CCN(C(=O)CCCCCCCCCCNC(=O)[C@H](CCCCN)n3cc(C[C@@H](C)CC)nn3)CC2)n1	-2	·	·	-3	·	·
Cc1ccccc1Nc1nc(Cl)c(C=O)s1	-1	2	6	27*	8	9
Cc1sc2nc(COC(=O)c3ccc(N4CCCC(C)C4)c([N+](=O)[O-])c3)[nH]c(=O)c2c1C (stereo not given)	0	0	3	2	4	-3
N=c1c(S(=O)(=O)c2ccc(Cl)cc2)cc2c(=O)n3ccccc3nc2n1Cc1ccco1	7	0	5	8	7	40*
O=C(Nc1ccncc1NC(=O)c1cccc([N+](=O)[O-])c1)c1cccc([N+](=O)[O-])c1	0	0	-5	0	2	41*
O=C(/C=C/c1ccc(OCCCF)cc1)Nc1ccnc(-c2ccncc2)n1	12	-1	4	1	3	3
CCOc1ccc(OCc2ccc(C(=O)N3CCCCC3)o2)cc1	9	0	36*	-4	0	-3
COc1cccc(CC(NC(C)=O)C(=O)NC2CCN(C(=O)c3ccc(Cl)cc3)CC2)c1OC (stereo not given)	2	0	3	0	1	-1
Cc1cc(NCCCOC(C)C)n2c(nc3ccccc32)c1C#N	4	0	9	3	3	52*
COc1ccccc1C1CC(=O)Oc2cc(C)c(Cl)c(C)c21 (stereo not given)	·	-1	-4	·	4	1
CSCCC(NC(=O)c1ccco1)C(=O)NCCc1ccc(Cl)cc1 (stereo not given)	6	0	1	·	6	37*
CCc1ccc(S(=O)(=O)NC(=S)NC2CCCCC2)cc1	0	-2	2	0	8	-17
COc1ccc(-c2cc(-c3ccc(Cl)cc3)c(C#N)c(SCC(=O)O)n2)cc1	6	-1	-6	-2	5	41*
CN(C)c1ccc(C=C2SC(=S)NC2=O)cc1	·	0	197	·	-128	105*
CCOc1nc(-c2ccc(Cl)cc2)nc2ccccc12	5	1	2	-2	6	-2
N#CC1=C(N)SC(N)=C(C#N)C1c1ccc(C(F)(F)F)cc1	5	·	·	20	·	·
Cc1ccc(C(=O)OC(C)C(=O)c2cc(C)c(C)cc2C)o1 (stereo not given)	3	0	0	2	2	0
CC(=O)C1=C(O)C2(C)c3c(O)c(C)c(O)c(C(C)=O)c3OC2CC1=O (stereo not given)	·	0	51*	·	·	16
N#CC1=C(N)SC(N)=C(C#N)C1CCc1ccccc1	2	-1	125	119*	-2	26
COc1ccc(OC)c(NC(=O)NNC(=O)c2cc3occc3[nH]2)c1	4	9.2*	3	-1	0	-3
CCOc1ccccc1C(=O)Nc1ccc(-n2nncc2C(C)(C)C)cc1	1	0	70*	-3	6	-6
CC(C)=CCN1CCN(Cc2coc3ccc(C)cc3c2=O)CC1CCO (stereo not given)	5	0	51*	0	5	-1
O=C(COC(=O)Cn1[nH]c(=O)c2ccccc2c1=O)NNC(=O)c1ccccc1	-8	0	4	·	-2	-2
